The values that follow come from ChEMBL document CHEMBL3272204, “Products from furans. 1. Sunthesis and anticoccidial and antimicrobial activity of 5-amino-5,6-dihydro-6-methoxy-2-methyl-2-(4'-biphenylyl)-2H-pyran-3(4H)-ones and related compounds” (1976).

The subject of assay [1] is Staphylococcus. Briefly: Antibacterial activity against penicillin-sensitive Staphylococcus pyogenes assessed as growth inhibition after 24 hrs. It counts as functional. A digest of the protocol: (§1)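 Halving (twofold) serial dilutions of compound in nutrient broth, in vitro. Incubated 24 hr at 37°. Value reported is the lowest concentration that inhibited growth.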
For assay [2], the system named is Eimeria acervulina. Put plainly: Anticoccidal activity against Eimeria acervulina assessed as improved weight gain and mortality in chicken relative to noninfected control. It is filed as functional, organism-based. The essentials:
(§2)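 Chickens with experimental coccidiosis received compound orally in the diet at 0.05%, starting 1 day before infection. Efficacy was judged 6 days later from survival and weight gain.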

Assay [3] relates to Staphylococcus. Briefly: Antibacterial activity against penicillin-resistant Staphylococcus pyogenes assessed as growth inhibition after 24 hrs. It is filed as functional. The essentials:
as §1

The test system of the next assay is Pseudomonas aeruginosa. Briefly: Antibacterial activity against Pseudomonas aeruginosa assessed as growth inhibition after 24 hrs. It counts as functional. The essentials:
(§3)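 Twofold serial dilutions in nutrient broth. The minimum concentration inhibiting visible growth was read after 24 hr incubation at 37°.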

Assay [4] is described as follows: (§4) Antibacterial activity against Salmonella pullorum assessed as growth inhibition after 24 hrs. It counts as functional, Salmonella enterica subsp. enterica serovar Pullorum. A digest of the protocol:
as §3

Assay [5] in a line: Antifungal activity against Trichophyton granulosum assessed as growth inhibition after 10 days at 28 degC. Particulars: Trichophyton mentagrophytes var. granulosum. It is filed as functional. The essentials:
(§5)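 Twofold serial dilutions in Sabouraud broth. The minimum inhibitory concentration was read after 10 days at 28°.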

The next assay has as its system Proteus vulgaris. Briefly: Antibacterial activity against Proteus vulgaris assessed as growth inhibition after 24 hrs. It counts as functional. The essentials: as §3
The subject of another assay is Klebsiella aerogenes. Briefly: Antibacterial activity against Aerobacter aerogenes assessed as growth inhibition after 24 hrs. It counts as functional. The essentials:
as §3

The test system of another assay is Eimeria tenella. Briefly: Anticoccidal activity against Eimeria tenella assessed as improved weight gain and mortality in chicken relative to noninfected control. It counts as functional, organism-based. A digest of the protocol:
as §2

In the next assay the test system is Escherichia coli. Put plainly: Antibacterial activity against Escherichia coli 198 assessed as growth inhibition after 24 hrs. It counts as functional. A digest of the protocol: as §3
Another assay deals with Serratia marcescens. Briefly: Antibacterial activity against Serratia marcescens assessed as growth inhibition after 24 hrs. It counts as functional. The essentials: as §3
Another assay has as its system Candida albicans. Briefly: Antifungal activity against Candida albicans assessed as growth inhibition after 5 days at 37 degC. It counts as functional. A digest of the protocol:
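Twofold serial dilutions in Sabouraud broth. The minimum inhibitory concentration was read after 5 days at 37°.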

A further assay has as its system Klebsiella pneumoniae. Briefly: Antibacterial activity against Klebsiella pneumoniae assessed as growth inhibition after 24 hrs. It counts as functional. The essentials: as §3
A further assay concerns Enterococcus faecalis. Put plainly: Antibacterial activity against Streptococcus faecalis assessed as growth inhibition after 24 hrs. It counts as functional. A digest of the protocol: as §3
The next assay concerns Nannizzia gypsea. Briefly: Antifungal activity against Microsporum gypseum assessed as growth inhibition after 10 days at 28 degC. It is filed as functional. A digest of the protocol:
as §5

The test system of assay [6] is Eimeria acervulina. Put plainly: Anticoccidal activity against Eimeria acervulina assessed as improved weight gain in chicken. It is filed as functional, organism-based. A digest of the protocol: as §2
Assay [7] has as its system Salmonella enterica subsp. enterica serovar Pullorum. The description is as §4. It is filed as functional. The essentials:
as §3

[8] abbreviates: Staphylococcus, 24 h, read-out: MIC.
[9] abbreviates: Pseudomonas aeruginosa, 24 h, read-out: MIC.
[10] abbreviates: Salmonella enterica, 24 h, read-out: MIC.
The mark [11] stands for this setting: Proteus vulgaris, 24 h, read-out: MIC.
Setting [12] is: Klebsiella aerogenes, 24 h, read-out: MIC.
The mark [13] stands for this setting: Escherichia coli, 198, 24 h, read-out: MIC.
[14] abbreviates: Serratia marcescens, 24 h, read-out: MIC.
[15] abbreviates: Candida albicans, 120 h, read-out: MIC.
[16] abbreviates: Klebsiella pneumoniae, 24 h, read-out: MIC.
[17] abbreviates: Enterococcus faecalis, 24 h, read-out: MIC.
[18] abbreviates: Nannizzia gypsea, 240 h, read-out: MIC.

Structures are written as SMILES. Converted amounts (≈) assume the structure as drawn. The source made the active and inactive calls. No cut-off for these calls is given here.

By MIC is commonly meant the lowest concentration that inhibits growth of the organism.

Regarding `CN(C)C(=O)OC1C=CC(=O)C(C)(c2ccc(-c3ccccc3)cc2)O1` (stereo not drawn), the MIC (with Staphylococcus [1] (setting [8]); with Staphylococcus [3] (setting [8]); in the assay on Pseudomonas aeruginosa (setting [9]); in [4] (setting [10]); in assay [5]; in the assay on Proteus vulgaris (setting [11])) was 6.2 µg/mL (≈ 17.6 µM) in each case. In addition, the MIC in the assay with Klebsiella aerogenes (setting [12]) turned out to be 6.2 µg/mL (≈ 17.6 µM); with Escherichia coli (setting [13]) it was 6.2 µg/mL (≈ 17.6 µM); with Serratia marcescens (setting [14]), 6.2 µg/mL (≈ 17.6 µM); in the assay on Candida albicans (setting [15]), 50 µg/mL (≈ 142 µM); in the assay on Klebsiella pneumoniae (setting [16]) it was 6.2 µg/mL (≈ 17.6 µM); in the assay with Enterococcus faecalis (setting [17]) it was 6.2 µg/mL (≈ 17.6 µM). Moreover, the MIC in the assay with Nannizzia gypsea (setting [18]) was 8 µg/mL (≈ 22.8 µM). Also, the outcome in the assay on Eimeria acervulina [2] and with Eimeria tenella was Active.

As to `COC1OC(C)(c2ccc(-c3ccccc3)cc2)C(=O)CC1N(C)C` (stereo in doubt; 2a) [listing 1 of 2 here], the result with Eimeria acervulina [2] and with Eimeria tenella was Active. Moreover, the MIC in [5] came out at 8 µg/mL (≈ 23.6 µM).

With `CNC(=O)OC1C=CC(=O)C(C)(c2ccc(-c3ccccc3)cc2)O1` (stereo not drawn), the MIC entry (in the assay on Staphylococcus [1]; in the assay on Staphylococcus [3]; in the assay with Pseudomonas aeruginosa; in assay [7]; in the assay with Proteus vulgaris; with Klebsiella aerogenes) was “inactive” throughout. Moreover, the MIC result in the assay with Escherichia coli, in the assay on Serratia marcescens, with Klebsiella pneumoniae and in the assay with Enterococcus faecalis was “inactive” each time. Moreover, in the assay on Eimeria acervulina [6], the outcome was inactive. Further, the MIC in assay [5] was determined as 1.6 µg/mL (≈ 4.74 µM); in the assay with Candida albicans (setting [15]) it was 250 µg/mL (≈ 741 µM); with Nannizzia gypsea (setting [18]), 1.6 µg/mL (≈ 4.74 µM). For the same molecule, in the assay on Eimeria tenella, the result was Active.

In the case of `COC1OC(C)(c2ccc(-c3ccccc3)cc2)C(O)CC1N(C)C` (stereo in doubt; 3a), the MIC result (with Staphylococcus [1]; with Staphylococcus [3]; with Pseudomonas aeruginosa; in assay [7]; in assay [5]; with Proteus vulgaris) was “inactive” in each case. Further, the MIC result in the assay with Klebsiella aerogenes, with Escherichia coli, in the assay on Serratia marcescens, with Candida albicans, in the assay with Klebsiella pneumoniae and in the assay with Enterococcus faecalis was “inactive” in each case. Further, in the assay on Nannizzia gypsea, the MIC entry is “inactive”. Further, the outcome in the assay with Eimeria acervulina [2] and in the assay on Eimeria tenella was Active.

Take `COC1OC(C)(c2ccc(-c3ccccc3)cc2)C(=O)CC1N(C)C` (stereo in doubt; 2a) [listing 2 of 2 here]: the MIC (in the assay with Staphylococcus [1] (setting [8]); in the assay with Staphylococcus [3] (setting [8]); in the assay on Pseudomonas aeruginosa (setting [9]); in assay [4] (setting [10]); with Proteus vulgaris (setting [11]); with Klebsiella aerogenes (setting [12])) was 3.2 µg/mL (≈ 9.43 µM) each time. The MIC in the assay with Escherichia coli (setting [13]) was 3.2 µg/mL (≈ 9.43 µM); in the assay with Serratia marcescens (setting [14]), 3.2 µg/mL (≈ 9.43 µM); in the assay with Candida albicans (setting [15]) it was 16 µg/mL (≈ 47.1 µM); in the assay on Klebsiella pneumoniae (setting [16]), 3.2 µg/mL (≈ 9.43 µM); in the assay on Enterococcus faecalis (setting [17]), 3.2 µg/mL (≈ 9.43 µM); in the assay on Nannizzia gypsea (setting [18]) it was 4 µg/mL (≈ 11.8 µM).

In the case of `CNC1CC(=O)C(C)(c2ccc(-c3ccccc3)cc2)OC1OC` (stereo not drawn), the MIC (with Staphylococcus [1] (setting [8]); in the assay with Staphylococcus [3] (setting [8]); in the assay with Pseudomonas aeruginosa (setting [9]); in assay [4] (setting [10]); in the assay on Proteus vulgaris (setting [11]); in the assay on Klebsiella aerogenes (setting [12])) was 0.8 µg/mL (≈ 2.46 µM) in each case. Moreover, the MIC in the assay on Escherichia coli (setting [13]), with Serratia marcescens (setting [14]), with Klebsiella pneumoniae (setting [16]) and in the assay on Enterococcus faecalis (setting [17]) was 0.8 µg/mL (≈ 2.46 µM) throughout. In addition, in the assay on Eimeria acervulina [6], the outcome was inactive. In addition, the result in the assay on Eimeria tenella was Active.

As for `COC1C=CC(=O)C(C)(c2ccc(-c3ccccc3)cc2)O1` (stereo in doubt; 1a) [listing 1 of 2 here], the minimal inhibitory concentration (MIC) in assay [5] stood at 1 µg/mL (≈ 3.4 µM). Besides, in the assay with Eimeria tenella, the outcome was Active.

Regarding `COC1OC(C)(c2ccc(-c3ccccc3)cc2)C(O)CC1N(C)C` (single isomer, unassigned; isomer 1), the MIC entry (with Staphylococcus [1]; with Staphylococcus [3]; in the assay with Pseudomonas aeruginosa; in [7]; in assay [5]; with Proteus vulgaris) was “inactive” each time. Also, the MIC entry in the assay with Klebsiella aerogenes, with Escherichia coli, in the assay with Serratia marcescens, in the assay on Candida albicans, in the assay on Klebsiella pneumoniae and in the assay with Enterococcus faecalis was “inactive” throughout. Also, the MIC result with Nannizzia gypsea is “inactive”. In addition, the result with Eimeria acervulina [2] and in the assay on Eimeria tenella was Active.

For `COC1OC(C)(c2ccc(-c3ccccc3)cc2)C(=O)CC1N1CCOCC1` (stereo not drawn), the MIC stood at 3.2 µg/mL (≈ 8.39 µM) in the assay with Staphylococcus [1] (setting [8]); 3.2 µg/mL (≈ 8.39 µM) in the assay with Staphylococcus [3] (setting [8]); 3.2 µg/mL (≈ 8.39 µM) in the assay with Pseudomonas aeruginosa (setting [9]); 3.2 µg/mL (≈ 8.39 µM) in assay [4] (setting [10]); 16 µg/mL (≈ 41.9 µM) in [5]; 3.2 µg/mL (≈ 8.39 µM) in the assay with Proteus vulgaris (setting [11]). Moreover, the MIC with Klebsiella aerogenes (setting [12]), with Escherichia coli (setting [13]), in the assay on Serratia marcescens (setting [14]), in the assay with Klebsiella pneumoniae (setting [16]), in the assay with Enterococcus faecalis (setting [17]) and in the assay with Nannizzia gypsea (setting [18]) was 3.2 µg/mL (≈ 8.39 µM) each time. The result in the assay with Eimeria acervulina [6] was inactive. The outcome with Eimeria tenella was Active. Moreover, the MIC result in the assay with Candida albicans was “inactive”.

As to `COC1C=CC(=O)C(C)(c2ccc(-c3ccccc3)cc2)O1` (single isomer, unassigned; isomer 1), the MIC (with Staphylococcus [1]; in the assay on Staphylococcus [3]; in the assay with Pseudomonas aeruginosa; in assay [4]; in the assay on Proteus vulgaris; in the assay with Klebsiella aerogenes) was 6.2 µg/mL (≈ 21.1 µM) throughout. Also, the MIC in the assay with Escherichia coli stood at 6.2 µg/mL (≈ 21.1 µM); in the assay on Serratia marcescens, 6.2 µg/mL (≈ 21.1 µM); in the assay with Candida albicans, 16 µg/mL (≈ 54.4 µM); in the assay with Klebsiella pneumoniae, 6.2 µg/mL (≈ 21.1 µM); with Enterococcus faecalis, 6.2 µg/mL (≈ 21.1 µM); in the assay with Nannizzia gypsea, 2 µg/mL (≈ 6.79 µM).

Take `COC1C=CC(=O)C(C)(c2ccc(-c3ccccc3)cc2)O1` (stereo in doubt; 1a) [listing 2 of 2 here]: the MIC (with Staphylococcus [1] (setting [8]); in the assay with Staphylococcus [3] (setting [8]); with Pseudomonas aeruginosa (setting [9]); in [4] (setting [10]); in the assay with Proteus vulgaris (setting [11]); with Klebsiella aerogenes (setting [12])) was 6.2 µg/mL (≈ 21.1 µM) throughout. Moreover, the MIC was determined as 6.2 µg/mL (≈ 21.1 µM) in the assay on Escherichia coli (setting [13]); 6.2 µg/mL (≈ 21.1 µM) with Serratia marcescens (setting [14]); 32 µg/mL (≈ 109 µM) with Candida albicans (setting [15]); 6.2 µg/mL (≈ 21.1 µM) with Klebsiella pneumoniae (setting [16]); 6.2 µg/mL (≈ 21.1 µM) in the assay on Enterococcus faecalis (setting [17]); 2 µg/mL (≈ 6.79 µM) in the assay with Nannizzia gypsea (setting [18]).

For the molecule `COC1OC(C)(c2ccc(-c3ccccc3)cc2)C(=O)CC1N(C)C` (single isomer, unassigned; isomer 1) [listing 1 of 2 here], the outcome with Eimeria acervulina [2] and with Eimeria tenella was Active. Also, the MIC in [5] was determined as 8 µg/mL (≈ 23.6 µM).

Consider `COC1OC(C)(c2ccc(-c3ccccc3)cc2)C(=O)CC1N(C)C` (single isomer, unassigned; isomer 1) [listing 2 of 2 here], for which the MIC (in the assay on Staphylococcus [1]; with Staphylococcus [3]; with Pseudomonas aeruginosa; in [4]; in the assay with Proteus vulgaris; in the assay with Klebsiella aerogenes) was 6.2 µg/mL (≈ 18.3 µM) each time. Moreover, the MIC with Escherichia coli came out at 6.2 µg/mL (≈ 18.3 µM); in the assay on Serratia marcescens, 6.2 µg/mL (≈ 18.3 µM); in the assay with Candida albicans, 16 µg/mL (≈ 47.1 µM); with Klebsiella pneumoniae it was 6.2 µg/mL (≈ 18.3 µM); in the assay on Enterococcus faecalis it was 6.2 µg/mL (≈ 18.3 µM); in the assay with Nannizzia gypsea, 8 µg/mL (≈ 23.6 µM).
